Data: ChEMBL document CHEMBL1140069, “In vitro antifungal activity of polyfunctionalized 2-(hetero)arylquinolines prepared through imino Diels-Alder reactions” (2008)
Converted amounts (≈) assume the structure as drawn.

Legend:
Format in all cases: functional
Aspergillus flavus = assay: Antifungal activity against Aspergillus flavus ATCC 9170 after 48 hrs by broth microdilution technique; details: ATCC 9170, 48 h
In short: (§1)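 CLSI broth microdilution: M-27 A2 for yeasts and M-38 A for filamentous fungi. Medium is RPMI-1640 buffered to pH 7.0 with MOPS. Compound is diluted twofold from 250 to 0.98, final DMSO ≤2%. Inoculum is 1–5 × 10³ CFU/mL. Plates are incubated at 35 °C in a moist, dark chamber and read visually at 48 h. MIC100 is the lowest concentration giving total growth inhibition versus drug-free control.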

Aspergillus niger = assay: Antifungal activity against Aspergillus niger ATCC 9029 after 48 hrs by broth microdilution technique; details: ATCC 9029, 48 h; in short: as §1
Nannizzia gypsea = assay: Antifungal activity against Microsporum gypseum C115 after 48 hrs by broth microdilution technique; in short: as §1
Trichophyton rubrum [1] = assay: Antifungal activity against Trichophyton rubrum C110 after 48 hrs by broth microdilution technique; in short: as §1
[2] = system: Trichophyton mentagrophytes; assay: Antifungal activity against Trichophyton mentagrophytes ATCC 9972 after 48 hrs by broth microdilution technique; details: ATCC 9972, 48 h; in short: as §1
Trichophyton rubrum [3] = assay: Antifungal activity against Trichophyton rubrum C133 isolate; details: read-out: MIC100
Trichophyton rubrum [4] = assay: Antifungal activity against Trichophyton rubrum C135 isolate; details: read-out: MIC100
Trichophyton rubrum [5] = assay: Antifungal activity against Trichophyton rubrum C136 isolate; details: read-out: MIC100
Trichophyton rubrum [6] = assay: Antifungal activity against Trichophyton rubrum C137 isolate; details: read-out: MIC100
[7] = system: Trichophyton mentagrophytes; assay: Antifungal activity against Trichophyton mentagrophytes C131 isolate; details: read-out: MIC100
[8] = system: Trichophyton mentagrophytes; assay: Antifungal activity against Trichophyton mentagrophytes C132 isolate; details: read-out: MIC100
[9] = system: Trichophyton mentagrophytes; assay: Antifungal activity against Trichophyton mentagrophytes C364 isolate; details: read-out: MIC100
[10] = system: Trichophyton mentagrophytes; assay: Antifungal activity against Trichophyton mentagrophytes C539 isolate; details: read-out: MIC100
[11] = system: Trichophyton mentagrophytes; assay: Antifungal activity against Trichophyton mentagrophytes C943 isolate; details: read-out: MIC100
Candida albicans [12] = assay: Antifungal activity against Candida albicans ATCC 10231 after 48 hrs by broth microdilution technique; details: ATCC 10231, 48 h; in short: as §1
Saccharomyces cerevisiae = assay: Antifungal activity against Saccharomyces cerevisiae ATCC 9763 after 48 hrs by broth microdilution technique; details: ATCC 9763, 48 h; in short: as §1
Cryptococcus neoformans [13] = assay: Antifungal activity against Cryptococcus neoformans ATCC 32264 after 48 hrs by broth microdilution technique; details: ATCC 32264, 48 h; in short: as §1
Aspergillus fumigatus = assay: Antifungal activity against Aspergillus fumigatus ATTC 26934 after 48 hrs by broth microdilution technique; in short: as §1
Candida albicans [14] = assay: Antimicrobial activity against Candida albicans ATCC 10231 at 6.25 ug/ml after 24 hrs; details: ATCC 10231, 24 h
In short: (§2)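 Growth-inhibition microplate test. Strains are grown on Sabouraud-chloramphenicol agar for 48 h at 30 °C, and inoculum is added to RPMI-1640 containing compound at a final 100–6.25, with DMSO ≤2%. Each strain has a growth control (same DMSO, no compound) and a sterility control.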

Candida albicans [15] = assay: Antimicrobial activity against Candida albicans C126 isolate at 6.25 ug/ml after 24 hrs; in short: as §2
Candida albicans [16] = assay: Antimicrobial activity against Candida albicans C127 isolate at 6.25 ug/ml after 24 hrs; details: C127, 24 h; in short: as §2
Candida albicans [17] = assay: Antimicrobial activity against Candida albicans C128 isolate at 6.25 ug/ml after 24 hrs; in short: as §2
Cryptococcus neoformans [18] = assay: Antimicrobial activity against Cryptococcus neoformans IM 972724 isolate at 6.25 ug/ml after 48 hrs
In short: (§3)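 Clinical Cryptococcus isolates kept on Sabouraud-dextrose agar slopes; inoculum 1–5 × 10³ CFU/mL. Quinoline DMSO stocks were diluted in RPMI-1640 to final 100–6.25 µg/mL, with DMSO ≤2%. An equal volume of inoculum was added (200 µL per well). Run in triplicate.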

Candida albicans [19] = assay: Antimicrobial activity against Candida albicans C129 isolate at 6.25 ug/ml after 24 hrs; in short: as §2
Candida albicans [20] = assay: Antimicrobial activity against Candida albicans C130 isolate at 6.25 ug/ml after 24 hrs; in short: as §2
Nakaseomyces glabratus = assay: Antimicrobial activity against Candida glabrata C115 isolate at 6.25 ug/ml after 24 hrs
In short: (§4)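 Percent growth inhibition in 96-well microplates. Compound stocks in DMSO (≤2%) were diluted in RPMI-1640 to final 100–6.25 µg/mL, and 100 µL inoculum was added (final 200 µL). Controls were a growth well (inoculum with matching DMSO, no compound) and a sterility well (no inoculum). Inhibition was calculated against growth and sterility wells.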

Candida tropicalis = assay: Antimicrobial activity against Candida tropicalis C131 isolate at 6.25 ug/ml after 24 hrs; in short: as §4
Candida parapsilosis = assay: Antimicrobial activity against Candida parapsilosis C124 isolate at 6.25 ug/ml after 24 hrs; details: Lodderomyces parapsilosis; in short: as §4
Pichia kudriavzevii = assay: Antimicrobial activity against Candida krusei C117 isolate at 6.25 ug/ml after 24 hrs; in short: as §4
Cryptococcus neoformans [21] = assay: Antimicrobial activity against Cryptococcus neoformans IM 042074 isolate at 6.25 ug/ml after 48 hrs; in short: as §4
Cryptococcus neoformans [22] = assay: Antimicrobial activity against Cryptococcus neoformans IM 983036 isolate at 6.25 ug/ml after 48 hrs; in short: as §3
Cryptococcus neoformans [23] = assay: Antimicrobial activity against Cryptococcus neoformans IM 00319 isolate at 6.25 ug/ml after 48 hrs; in short: as §4
Cryptococcus neoformans [24] = assay: Antimicrobial activity against Cryptococcus neoformans IM 972751 isolate at 6.25 ug/ml after 48 hrs; in short: as §3
Cryptococcus neoformans [25] = assay: Antimicrobial activity against Cryptococcus neoformans IM 031631 isolate at 6.25 ug/ml after 48 hrs; in short: as §4
Cryptococcus neoformans [26] = assay: Antimicrobial activity against Cryptococcus neoformans IM 031706 isolate at 6.25 ug/ml after 48 hrs; in short: as §4
Cryptococcus neoformans [27] = assay: Antimicrobial activity against Cryptococcus neoformans IM 961951 isolate at 6.25 ug/ml after 48 hrs; in short: as §3
Cryptococcus neoformans [28] = assay: Antimicrobial activity against Cryptococcus neoformans ATCC 32264 at 6.25 ug/ml after 48 hrs; details: ATCC 32264, 48 h; in short: as §4
Cryptococcus neoformans [29] = assay: Antimicrobial activity against Cryptococcus neoformans IM 983040 isolate at 6.25 ug/ml after 48 hrs; in short: as §3
Cryptococcus neoformans [30] = assay: Antimicrobial activity against Cryptococcus neoformans IM 052470 isolate at 6.25 ug/ml after 48 hrs; in short: as §4

Row | Structure (SMILES) | MIC (Aspergillus flavus) | MIC (Aspergillus niger) | MIC (Nannizzia gypsea) | MIC (Trichophyton rubrum [1]; read-out: MIC) | MIC (Trichophyton rubrum [1]; read-out: MIC100) | MIC [2] | MIC (Trichophyton rubrum [3]) | MIC (Trichophyton rubrum [4]) | MIC (Trichophyton rubrum [5]) | MIC (Trichophyton rubrum [6]) | MIC [7] | MIC [8] | MIC [9] | MIC [10] | MIC [11] | MIC (Candida albicans [12]) | MIC (Saccharomyces cerevisiae) | MIC (Cryptococcus neoformans [13]) | MIC (Aspergillus fumigatus) | inhibition at 6.25 µg/mL (Candida albicans [14]) | other results
1 | Cc1cc(-c2ccncc2)nc2c(C)cccc12 | > 250 µg/mL | > 250 µg/mL | 12.5 µg/mL (≈ 53.3 µM) | 12.5 µg/mL (≈ 53.3 µM) | 7.8 µg/mL (≈ 33.3 µM) | 12.5 µg/mL (≈ 53.3 µM) | 15.6 µg/mL (≈ 66.6 µM) | 7.8 µg/mL (≈ 33.3 µM) | 7.8 µg/mL (≈ 33.3 µM) | 7.8 µg/mL (≈ 33.3 µM) | 31.2 µg/mL (≈ 133 µM) | 7.8 µg/mL (≈ 33.3 µM) | 7.8 µg/mL (≈ 33.3 µM) | 7.8 µg/mL (≈ 33.3 µM) | 7.8 µg/mL (≈ 33.3 µM) | > 250 µg/mL | > 250 µg/mL | > 250 µg/mL | > 250 µg/mL | – | –
2 | C[C@@H]1[C@H](O)[C@@H](C)/C=C/C=C/C=C/C=C/C=C/C=C/C=C/[C@H](O[C@@H]2O[C@H](C)[C@@H](O)[C@H](N)[C@@H]2O)C[C@@H]2O[C@](O)(C[C@@H](O)C[C@@H](O)[C@H](O)CC[C@@H](O)C[C@@H](O)CC(=O)O[C@H]1C)C[C@H](O)[C@H]2C(=O)O [AMPHOTERICIN B] | 0.5 µg/mL (≈ 0.541 µM) | 0.5 µg/mL (≈ 0.541 µM) | – | – | – | – | – | – | – | – | – | – | – | – | – | 1 µg/mL (≈ 1.08 µM) | 0.5 µg/mL (≈ 0.541 µM) | 0.25 µg/mL (≈ 0.271 µM) | 0.5 µg/mL (≈ 0.541 µM) | 100% | inhibition at 6.25 µg/mL (Candida albicans [15]): 100%; inhibition at 6.25 µg/mL (Candida albicans [16]): 100%; inhibition at 6.25 µg/mL (Candida albicans [17]): 100%; inhibition at 6.25 µg/mL (Cryptococcus neoformans [18]): 100%; inhibition at 6.25 µg/mL (Candida albicans [19]): 100%; inhibition at 6.25 µg/mL (Candida albicans [20]): 100%; inhibition at 6.25 µg/mL (Nakaseomyces glabratus): 100%; inhibition at 6.25 µg/mL (Candida tropicalis): 100%; inhibition at 6.25 µg/mL (Candida parapsilosis): 100%; inhibition at 6.25 µg/mL (Pichia kudriavzevii): 100%; inhibition at 6.25 µg/mL (Cryptococcus neoformans [21]): 100%; inhibition at 6.25 µg/mL (Cryptococcus neoformans [22]): 100%; inhibition at 6.25 µg/mL (Cryptococcus neoformans [23]): 100%; inhibition at 6.25 µg/mL (Cryptococcus neoformans [24]): 100%; inhibition at 6.25 µg/mL (Cryptococcus neoformans [25]): 100%; inhibition at 6.25 µg/mL (Cryptococcus neoformans [26]): 100%; inhibition at 6.25 µg/mL (Cryptococcus neoformans [27]): 100%; inhibition at 6.25 µg/mL (Cryptococcus neoformans [28]): 100%; inhibition at 6.25 µg/mL (Cryptococcus neoformans [29]): 100%; inhibition at 6.25 µg/mL (Cryptococcus neoformans [30]): 100%
3 | CC(=O)N1CCN(c2ccc(OCC3COC(Cn4ccnc4)(c4ccc(Cl)cc4Cl)O3)cc2)CC1 (stereo not drawn) [KETOCONAZOLE] | 0.5 µg/mL (≈ 0.941 µM) | 0.25 µg/mL (≈ 0.47 µM) | 0.05 µg/mL (≈ 0.0941 µM) | 0.025 µg/mL (≈ 0.047 µM) | – | 0.025 µg/mL (≈ 0.047 µM) | – | – | – | – | – | – | – | – | – | 0.5 µg/mL (≈ 0.941 µM) | 0.5 µg/mL (≈ 0.941 µM) | 0.25 µg/mL (≈ 0.47 µM) | 0.125 µg/mL (≈ 0.235 µM) | 100% | inhibition at 6.25 µg/mL (Candida albicans [15]): 100%; inhibition at 6.25 µg/mL (Candida albicans [16]): 100%; inhibition at 6.25 µg/mL (Candida albicans [17]): 100%; inhibition at 6.25 µg/mL (Cryptococcus neoformans [18]): 100%; inhibition at 6.25 µg/mL (Candida albicans [19]): 100%; inhibition at 6.25 µg/mL (Candida albicans [20]): 100%; inhibition at 6.25 µg/mL (Nakaseomyces glabratus): 100%; inhibition at 6.25 µg/mL (Candida tropicalis): 100%; inhibition at 6.25 µg/mL (Candida parapsilosis): 100%; inhibition at 6.25 µg/mL (Pichia kudriavzevii): 100%; inhibition at 6.25 µg/mL (Cryptococcus neoformans [21]): 100%; inhibition at 6.25 µg/mL (Cryptococcus neoformans [22]): 100%; inhibition at 6.25 µg/mL (Cryptococcus neoformans [23]): 100%; inhibition at 6.25 µg/mL (Cryptococcus neoformans [24]): 100%; inhibition at 6.25 µg/mL (Cryptococcus neoformans [25]): 100%; inhibition at 6.25 µg/mL (Cryptococcus neoformans [26]): 100%; inhibition at 6.25 µg/mL (Cryptococcus neoformans [27]): 100%; inhibition at 6.25 µg/mL (Cryptococcus neoformans [28]): 100%; inhibition at 6.25 µg/mL (Cryptococcus neoformans [29]): 100%; inhibition at 6.25 µg/mL (Cryptococcus neoformans [30]): 100%
4 | CN(C/C=C/C#CC(C)(C)C)Cc1cccc2ccccc12 [TERBINAFINE] | – | – | 0.04 µg/mL (≈ 0.137 µM) | – | 0.01 µg/mL (≈ 0.0343 µM) | 0.04 µg/mL (≈ 0.137 µM) | 0.006 µg/mL (≈ 0.0206 µM) | 0.006 µg/mL (≈ 0.0206 µM) | 0.006 µg/mL (≈ 0.0206 µM) | 0.012 µg/mL (≈ 0.0412 µM) | 0.006 µg/mL (≈ 0.0206 µM) | 0.006 µg/mL (≈ 0.0206 µM) | 0.006 µg/mL (≈ 0.0206 µM) | 0.006 µg/mL (≈ 0.0206 µM) | 0.006 µg/mL (≈ 0.0206 µM) | – | – | – | – | – | –
